The test system of one test is A549. The test can be described thus: Antiproliferative activity against human A549 cells by SRB assay. The class given is functional, cell-based. For orientation: In SRB staining, fixed cells bind dye roughly in proportion to their protein.
Test [1] deals with HT-29. The test can be described thus: Antiproliferative activity against human HT-29 cells by SRB assay. Format: functional, cell-based.
A short description of test [2]: Antiproliferative activity against human MMRU cells by SRB assay. The class given is functional, cell-based.
For another test, the system named is MCF7. The test can be described thus: Antiproliferative activity against human MCF7 cells by SRB assay. Format: functional, cell-based.
The subject of another test is HepG2. The test can be described thus: Antiproliferative activity against human HepG2 cells by SRB assay. Format: functional, cell-based.
Another test relates to U-118-MG. The test can be described thus: Antiproliferative activity against human U118MG cells by SRB assay. The class given is functional, cell-based.
Another test deals with HeLa. The test can be described thus: Antiproliferative activity against human HeLa cells by SRB assay. The class given is functional, cell-based.
Test [3] in a line: Antiproliferative activity against human HTB-174 cells by SRB assay. Format: functional, cell-based.
For the next test, the system named is MDA-MB-231. The test can be described thus: Antiproliferative activity against human MDA-MB-231 cells by SRB assay. The class given is functional, cell-based.
For a further test, the system named is NCI-H460. The test can be described thus: Cell cycle arrest in human H460 cells assessed as DNA content at G0-G1 phase at 50 uM after 16 hrs by flow cytometry. The class given is functional. Put shortly:
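H-460 NSCLC cells serum-starved 72 h, then exposed to 50 µM for 16 h, with DMSO vehicle control. Harvested cells were washed in cold PBS and fixed in 70% ethanol at 4 °C for at least 4 h. They were treated with 3 mg/ml RNase plus 50 µg/ml propidium iodide for 30 min at 37 °C. Flow cytometry gave percent cells in G0–G1, S and G2–M.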

Test [4] deals with HT-29. The test can be described thus: Cell cycle arrest in human HT-29 cells assessed as DNA content at G0-G1 phase at 25 uM after 16 hrs by flow cytometry. Format: functional. The gist of the method: (§1)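 HT-29 colon carcinoma cells were grown in complete medium and treated at 25 or 50 µM for 16 h, with 0.1% DMSO as vehicle. Cells were washed in cold PBS and fixed in 70% ethanol (4 °C, ≥4 h). Staining used 3 mg/ml ribonuclease and 50 µg/ml propidium iodide for 30 min at 37 °C. Phase distribution was measured by flow cytometry.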

In test [5] the test system is HT-29. The test can be described thus: Cell cycle arrest in human HT-29 cells assessed as DNA content at S phase at 25 uM after 16 hrs by flow cytometry. Format: functional. Put shortly: as §1
In general terms: Flow cytometry measures light scatter and fluorescence of single cells or particles in a stream.

In test [6] the test system is HT-29. The test can be described thus: Cell cycle arrest in human HT-29 cells assessed as DNA content at G2-M phase at 25 uM after 16 hrs by flow cytometry. Format: functional. The gist of the method:
as §1

For test [7], the system named is HT-29. The test can be described thus: Cell cycle arrest in human HT-29 cells assessed as DNA content at G0-G1 phase at 50 uM by flow cytometry. Format: functional. The gist of the method:
as §1

Test [8] relates to HT-29. The test can be described thus: Cell cycle arrest in human HT-29 cells assessed as DNA content at S phase at 50 uM by flow cytometry. The class given is functional. The gist of the method: as §1
Test [9] relates to HT-29. The test can be described thus: Cell cycle arrest in human HT-29 cells assessed as DNA content at G2-M phase at 50 uM by flow cytometry. The class given is functional. The gist of the method:
as §1

Molecules are shown by their SMILES.

For `COc1ccc2c(c1)CN(C(=O)c1ccc([N+](=O)[O-])cc1)c1ccc(Cl)cc1C2c1ccccc1Cl` (centres undefined), the IC50 (commonly the concentration that inhibits the measured activity by half) in the test with A549 (Homo sapiens, A549) came out at 1500 nM; in the test with HT-29 [1] (Homo sapiens, HT-29) it was 600 nM; in test [2] (Homo sapiens, MMRU) it was 500 nM; in the test with MCF7, 1300 nM; with HepG2, 900 nM; with U-118-MG, 800 nM. For the same compound, the IC50 in the test with HeLa came out at 500 nM; in [3], 500 nM; in the test on MDA-MB-231, 900 nM.
Take `CN(C)c1ccc(C(=O)N2Cc3ccccc3C(c3ccccc3)c3ccccc32)cc1` (centres undefined): the IC50 in the test with A549 (Homo sapiens, A549) was found to be 2100 nM; with HT-29 [1] (Homo sapiens, HT-29), 1000 nM; in the test with MCF7, 1700 nM; in the test on HepG2 it was 1000 nM; in the test on U-118-MG, 2600 nM; in the test with HeLa, 900 nM. Moreover, the IC50 in the test with MDA-MB-231 worked out at 1700 nM.
Consider `O=C(c1ccc([N+](=O)[O-])cc1)N1Cc2ccccc2C(c2ccccc2)c2ccccc21` (centres undefined), for which the IC50 amounted to 700 nM with HT-29 [1] (Homo sapiens, HT-29); 500 nM in test [2] (Homo sapiens, MMRU); 900 nM in the test on HepG2; 900 nM in the test with U-118-MG; 600 nM with HeLa; 700 nM in test [3].
With `Clc1ccccc1C1c2ccccc2CN(Cc2ccccc2)c2ccccc21` (centres undefined), the IC50 is greater than 5000 nM in the test with A549 (Homo sapiens, A549); greater than 5000 nM in the test on HT-29 [1] (Homo sapiens, HT-29); 4300 nM in the test on MCF7; 4500 nM with HepG2; greater than 5000 nM in the test with HeLa; greater than 5000 nM in the test on MDA-MB-231.
For `O=C(Nc1ccc([N+](=O)[O-])cc1)N1Cc2ccccc2C(c2ccccc2Cl)c2ccccc21` (centres undefined), the IC50 with A549 (Homo sapiens, A549) was greater than 5000 nM; with HT-29 [1] (Homo sapiens, HT-29) it was 4800 nM; in test [2] (Homo sapiens, MMRU), 3100 nM; in the test on MCF7, 2400 nM; with HepG2 it was 4500 nM; in test [3], 4000 nM.
As to `CN1Cc2ccccc2C(c2ccccc2Cl)c2ccccc21` (centres undefined), the IC50 is 11400 nM in the test on A549 (Homo sapiens, A549); 9700 nM with HT-29 [1] (Homo sapiens, HT-29); 4600 nM in test [2] (Homo sapiens, MMRU); 1700 nM in the test with MCF7.
With `COC(=O)N1Cc2ccccc2C(c2ccccc2)c2ccccc21` (centres undefined), the IC50 was greater than 10000 nM with A549 (Homo sapiens, A549); greater than 10000 nM in the test with HT-29 [1] (Homo sapiens, HT-29); 10000 nM in test [2] (Homo sapiens, MMRU).
For the compound `Nc1ccc(C(=O)N2Cc3ccccc3C(c3ccccc3Cl)c3ccccc32)cc1` (centres undefined), the IC50 with A549 (Homo sapiens, A549) was determined as 3700 nM; in the test with HT-29 [1] (Homo sapiens, HT-29), 1700 nM; in the test with MCF7, 1100 nM; in the test on HepG2, 1500 nM; with U-118-MG, 1600 nM; with HeLa it was 500 nM. The IC50 in the test on MDA-MB-231 turned out to be 1200 nM.
As to `O=C(Oc1ccccc1)N1Cc2ccccc2C(c2ccccc2Cl)c2ccccc21` (centres undefined), the IC50 was 5000 nM with HT-29 [1] (Homo sapiens, HT-29); 4200 nM in the test with MCF7; 3600 nM in the test on HepG2.
Consider `CC(C)(C)Oc1cccc(C(=O)N2Cc3ccccc3C(c3ccccc3Cl)c3ccccc32)c1` (centres undefined), for which the IC50 amounted to 3700 nM in the test on A549 (Homo sapiens, A549); 1700 nM with HT-29 [1] (Homo sapiens, HT-29); 3400 nM in the test with MCF7; 1200 nM with HepG2; 2500 nM with U-118-MG; 1400 nM in the test on HeLa. In the test on MDA-MB-231, inhibition was half-maximal at 1500 nM (IC50).
For the compound `COc1ccc(C(=O)N2Cc3ccccc3C(c3ccccc3Cl)c3ccccc32)cc1` (centres undefined), the IC50 in the test with A549 (Homo sapiens, A549) worked out at 1100 nM; with HT-29 [1] (Homo sapiens, HT-29), 400 nM; in test [2] (Homo sapiens, MMRU), 200 nM; in the test with MCF7, 500 nM; in the test with HepG2 it was 400 nM; in the test on U-118-MG, 400 nM. In addition, the IC50 in the test on HeLa amounted to 200 nM; in test [3], 300 nM.
In the case of `Clc1ccccc1C1c2ccccc2CNc2ccccc21` (centres undefined), the IC50 came out at 5400 nM in the test on A549 (Homo sapiens, A549); 1200 nM in the test with HT-29 [1] (Homo sapiens, HT-29); 2700 nM in the test on MCF7; 900 nM in the test with HepG2; 1400 nM in the test on U-118-MG; 1100 nM with HeLa. For the same compound, the IC50 with MDA-MB-231 turned out to be 1300 nM.
In the case of `COc1ccc2c(c1)C(c1ccccc1Cl)c1cc(Cl)ccc1N(C(=O)c1ccc([N+](=O)[O-])cc1)C2` (centres undefined), the IC50 was determined as 600 nM in the test with A549 (Homo sapiens, A549); 200 nM with HT-29 [1] (Homo sapiens, HT-29); 200 nM in [2] (Homo sapiens, MMRU); 700 nM in the test on MCF7; 400 nM in the test on HepG2; 400 nM in the test on U-118-MG. The results for the IC50 (with HeLa; in test [3]; with MDA-MB-231) were 200 nM, 200 nM and 400 nM, respectively.
Turning to `O=C(c1ccccc1)N1Cc2ccccc2C(c2ccccc2Cl)c2ccccc21` (centres undefined), the IC50 in the test on A549 (Homo sapiens, A549) came to 2500 nM; in the test on HT-29 [1] (Homo sapiens, HT-29) it was 600 nM; in the test with MCF7 it was 1500 nM; in the test on HepG2, 800 nM; with U-118-MG it was 1300 nM; with HeLa, 900 nM. In addition, in the test on MDA-MB-231, 1200 nM corresponded to half-maximal inhibition (IC50).
In the case of `CC(C)(C)Oc1cccc(C(=O)N2Cc3ccccc3C(c3ccccc3)c3ccccc32)c1` (centres undefined), the IC50 with A549 (Homo sapiens, A549) was greater than 5000 nM; in the test with HT-29 [1] (Homo sapiens, HT-29) it was 1700 nM; in test [2] (Homo sapiens, MMRU) it was 2500 nM; in the test on MCF7, 4500 nM; in the test on HepG2, 2600 nM; in test [3], 3600 nM.
For `C[N+](C)(C)c1ccc(C(=O)N2Cc3ccccc3C(c3ccccc3)c3ccccc32)cc1` (centres undefined), the IC50 in the test on A549 (Homo sapiens, A549) was found to be 2000 nM; in the test with HT-29 [1] (Homo sapiens, HT-29) it was 1100 nM; with MCF7, 1700 nM; in the test on HepG2, 1000 nM; in the test with U-118-MG it was 1800 nM; with HeLa, 400 nM. Besides, in the test with MDA-MB-231, inhibition was half-maximal at 1300 nM (IC50).
For the compound `O=C(c1ccc([N+](=O)[O-])cc1)N1Cc2ccccc2C(c2ccccc2Cl)c2ccccc21` (single isomer, unassigned; 9a), in the test with NCI-H460, the Activity amounted to 71.06%.
Still for that read-out and setting: then `O=C(c1ccc([N+](=O)[O-])cc1)N1Cc2ccccc2C(c2ccccc2Cl)c2ccccc21` (single isomer, unassigned; 9b), with 74.96%.
In the case of `O=C(c1ccc([N+](=O)[O-])cc1)N1Cc2ccccc2C(c2ccccc2Cl)c2ccccc21` (stereo in doubt; 9), the IC50 with A549 (Homo sapiens, A549) amounted to 800 nM; with HT-29 [1] (Homo sapiens, HT-29), 300 nM; in test [2] (Homo sapiens, MMRU), 200 nM; in the test on MCF7, 600 nM; in the test on HepG2, 300 nM; in the test on U-118-MG, 500 nM. In addition, the values for the IC50 (in the test on HeLa; in [3]; in the test on MDA-MB-231) were 300 nM, 100 nM and 500 nM, respectively. Also, the Activity in the test on HT-29 [4] turned out to be 63.68%; in the test on HT-29 [5] it was 25.79%; in the test on HT-29 [6] it was 10.53%; with HT-29 [7], 69.22%; in the test on HT-29 [8] it was 18.08%; in the test with HT-29 [9], 12.69%. Moreover, the Activity in the test on NCI-H460 came out at 73.95%.
With `O=C(c1ccccc1)N1Cc2ccccc2C(c2ccccc2)c2ccccc21` (stereo in doubt; 13), the IC50 with A549 (Homo sapiens, A549) is greater than 10000 nM; in the test on HT-29 [1] (ht-29) it was greater than 10000 nM; in test [2] (mmru), greater than 10000 nM.
As for `O=C(c1ccccc1)N1Cc2ccccc2C(c2ccccc2)c2ccccc21` (stereo in doubt; 17), the IC50 with A549 (a549) was greater than 5000 nM; in the test with HT-29 [1] (ht-29), 2600 nM; in test [2] (mmru), 2700 nM; in the test on MCF7 it was 4200 nM; in the test on HepG2, 3400 nM; in [3] it was 2600 nM.
